# Data published in ChEMBL document CHEMBL3808293, “Antiproliferative activity and apoptosis inducing effects of nitric oxide donating derivatives of evodiamine” (Bioorg Med Chem, 2016).
# The source made the active and inactive calls. The calls are words filed in the database; no cut-off is given here.
# Key:
# BGC-823 = test: Induction of NO release in human BGC823 cells at 100 uM incubated for 1 hr by Griess assay; type: functional
# How it was run: (§1)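 Cells exposed to 100 μM compound; the methods give 150 min, the results text 1 h. Cell lysates mixed with Griess reagent 10 min at 37 °C, absorbance read at 540 nm. Nitrite quantified against a sodium nitrite standard curve; 0.4% DMSO-treated cells gave background. Mean ± SD of three independent experiments.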
# [1] = Antiproliferative activity against human Bel7402 cells after 72 hrs by MTT assay; type: functional, cell-based; conditions: Bel-7402, 72 h
# How it was run: (§2)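 Cells pre-incubated 24 h at 37 °C, 5% CO2, then exposed to compounds for 72 h. MTT (5 mg/mL solution) added for a further 4 h, formazan dissolved in DMSO, OD read at 570 nm. Negative reference 0.1% DMSO; evodiamine and 5-Fu as positive references. IC50 is the concentration inhibiting 50% of growth; mean ± SD of three independent experiments.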
# [2] = Antiproliferative activity against human BGC823 cells after 72 hrs by MTT assay; type: functional, cell-based; conditions: BGC-823, 72 h; how it was run: as §2
# Bel-7402 [3] = test: Induction of NO release in human Bel7402 cells at 100 uM incubated for 1 hr by Griess assay; type: functional; how it was run: as §1
# A549 = test: Antiproliferative activity against human A549 cells after 72 hrs by MTT assay; type: functional, cell-based; conditions: A549, 72 h; how it was run: as §2
# L02 = test: Induction of NO release in human L02 cells at 100 uM incubated for 1 hr by Griess assay; type: functional; how it was run: as §1
# [4] = Antiproliferative activity against human L02 cells after 72 hrs by MTT assay; type: cell-based; conditions: L02, 72 h; how it was run: as §2
# Bel-7402 [5] = test: Induction of mitochondrial membrane depolarization in human Bel7402 cells at 2 uM after 72 hrs by JC-1 staining based flow cytometry (reference value: 4.26%); type: functional
# Bel-7402 [6] = test: Induction of apoptosis in human Bel7402 cells assessed as early apoptotic cells at 3 uM after 72 hrs by Annexin V-FITC/propidium iodide staining based flow cytometry (reference value: 6.66%); type: functional
# Bel-7402 [7] = test: Induction of apoptosis in human Bel7402 cells assessed as increase in cytochrome-C level at 1 to 3 uM after 72 hrs by Western blot analysis; type: functional, cell-based
# How it was run: (§3)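 Bel-7402 cells exposed to different doses for 72 h, lysed, and protein content determined. Lysates separated on 10% SDS-PAGE and transferred to nitrocellulose. Membranes probed with monoclonal primary antibodies, then HRP-conjugated secondary antibodies, with ECL detection.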
# Bel-7402 [8] = test: Induction of apoptosis in human Bel7402 cells after 72 hrs by Annexin V-FITC/propidium iodide staining based flow cytometry; type: functional, cell-based
# Bel-7402 [9] = test: Induction of apoptosis in human Bel7402 cells assessed as increase in caspase-9 expression at 1 to 3 uM after 72 hrs by Western blot analysis; type: functional, cell-based; how it was run: as §3
# Bel-7402 [10] = test: Induction of apoptosis in human Bel7402 cells assessed as down regulation of Bcl-2 expression at 1 to 3 uM after 72 hrs by Western blot analysis; type: functional, cell-based; how it was run: as §3
# [11] = Cell cycle arrest in human Bel7402 cells assessed as accumulation at S phase at 1 uM after 24 hrs by propidium iodide staining based flow cytometry (reference value: 33.7%); type: functional; conditions: Bel-7402
# Bel-7402 [12] = test: Induction of mitochondrial membrane depolarization in human Bel7402 cells at 1 uM after 72 hrs by JC-1 staining based flow cytometry (reference value: 4.26%); type: functional
# Bel-7402 [13] = test: Induction of apoptosis in human Bel7402 cells assessed as necrotic cells at 2 uM after 72 hrs by Annexin V-FITC/propidium iodide staining based flow cytometry (reference value: 2.48%); type: functional
# Bel-7402 [14] = test: Induction of apoptosis in human Bel7402 cells assessed as late apoptotic cells at 3 uM after 72 hrs by Annexin V-FITC/propidium iodide staining based flow cytometry (reference value: 2.55%); type: functional
# Bel-7402 [15] = test: Induction of apoptosis in human Bel7402 cells assessed as early apoptotic cells at 1 uM after 72 hrs by Annexin V-FITC/propidium iodide staining based flow cytometry (reference value: 6.66%); type: functional
# [16] = Cell cycle arrest in human Bel7402 cells assessed as accumulation at S phase at 3 uM after 24 hrs by propidium iodide staining based flow cytometry (reference value: 33.7%); type: functional; conditions: Bel-7402
# [17] = Induction of apoptosis in human Bel7402 cells assessed as upregulation of FAS protein expression at 1 to 3 uM after 72 hrs by Western blot analysis; type: functional, cell-based; conditions: Bel-7402; how it was run: as §3
# [18] = Cell cycle arrest in human Bel7402 cells assessed as accumulation at G2 phase at 2 uM after 24 hrs by propidium iodide staining based flow cytometry (reference value: 23.17%); type: functional; conditions: Bel-7402
# Bel-7402 [19] = test: Induction of apoptosis in human Bel7402 cells assessed as necrotic cells at 3 uM after 72 hrs by Annexin V-FITC/propidium iodide staining based flow cytometry (reference value: 2.48%); type: functional
# [20] = Cell cycle arrest in human Bel7402 cells assessed as accumulation at G1 phase at 1 uM after 24 hrs by propidium iodide staining based flow cytometry (reference value: 43.13%); type: functional; conditions: Bel-7402
# [21] = Cell cycle arrest in human Bel7402 cells assessed as accumulation at G1 phase at 2 uM after 24 hrs by propidium iodide staining based flow cytometry (reference value: 43.13%); type: functional; conditions: Bel-7402
# Bel-7402 [22] = test: Induction of apoptosis in human Bel7402 cells assessed as late apoptotic cells at 2 uM after 72 hrs by Annexin V-FITC/propidium iodide staining based flow cytometry (reference value: 2.55%); type: functional
# Bel-7402 [23] = test: Induction of apoptosis in human Bel7402 cells assessed as early apoptotic cells at 2 uM after 72 hrs by Annexin V-FITC/propidium iodide staining based flow cytometry (reference value: 6.66%); type: functional
# [24] = Cell cycle arrest in human Bel7402 cells assessed as accumulation at G1 phase at 3 uM after 24 hrs by propidium iodide staining based flow cytometry (reference value: 43.13%); type: functional; conditions: Bel-7402
# Bel-7402 [25] = test: Induction of apoptosis in human Bel7402 cells assessed as live cells at 3 uM after 72 hrs by Annexin V-FITC/propidium iodide staining based flow cytometry (reference value: 88.31%); type: functional
# [26] = Cell cycle arrest in human Bel7402 cells assessed as accumulation at G2 phase at 3 uM after 24 hrs by propidium iodide staining based flow cytometry (reference value: 23.17%); type: functional; conditions: Bel-7402
# Bel-7402 [27] = test: Induction of mitochondrial membrane depolarization in human Bel7402 cells at 3 uM after 72 hrs by JC-1 staining based flow cytometry (reference value: 4.26%); type: functional
# Bel-7402 [28] = test: Induction of apoptosis in human Bel7402 cells assessed as increase in caspase-3 expression at 1 to 3 uM after 72 hrs by Western blot analysis; type: functional, cell-based; how it was run: as §3
# [29] = Cell cycle arrest in human Bel7402 cells assessed as accumulation at G2 phase at 1 uM after 24 hrs by propidium iodide staining based flow cytometry (reference value: 23.17%); type: functional; conditions: Bel-7402
# Bel-7402 [30] = test: Induction of apoptosis in human Bel7402 cells assessed as live cells at 2 uM after 72 hrs by Annexin V-FITC/propidium iodide staining based flow cytometry (reference value: 88.31%); type: functional
# [31] = Cell cycle arrest in human Bel7402 cells assessed as accumulation at S phase at 2 uM after 24 hrs by propidium iodide staining based flow cytometry (reference value: 33.7%); type: functional; conditions: Bel-7402
# [32] = Induction of apoptosis in human Bel7402 cells assessed as upregulation of Bax expression at 1 to 3 uM after 72 hrs by Western blot analysis; type: functional, cell-based; conditions: Bel-7402; how it was run: as §3
# Bel-7402 [33] = test: Induction of apoptosis in human Bel7402 cells assessed as live cells at 1 uM after 72 hrs by Annexin V-FITC/propidium iodide staining based flow cytometry (reference value: 88.31%); type: functional
# Bel-7402 [34] = test: Induction of mitochondrial membrane depolarization in human Bel7402 cells after 72 hrs by JC-1 staining based flow cytometry; type: functional, cell-based
# Bel-7402 [35] = test: Induction of apoptosis in human Bel7402 cells assessed as necrotic cells at 1 uM after 72 hrs by Annexin V-FITC/propidium iodide staining based flow cytometry (reference value: 2.48%); type: functional
# Bel-7402 [36] = test: Induction of apoptosis in human Bel7402 cells assessed as late apoptotic cells at 1 uM after 72 hrs by Annexin V-FITC/propidium iodide staining based flow cytometry (reference value: 2.55%); type: functional
# Bel-7402 [37] = test: Induction of apoptosis in human Bel7402 cells assessed as increase in caspase-8 expression at 1 to 3 uM after 72 hrs by Western blot analysis; type: functional, cell-based; how it was run: as §3
compound,measurement,setting,value
CN1c2ccccc2C(=O)N2CCc3c(n(CCCOC(=O)CCC(=O)OCCOc4no[n+]([O-])c4S(=O)(=O)c4ccccc4)c4ccccc34)C21 (centres undefined),Activity,BGC-823,97.6 µM
same,IC50,[1],4.65 µM
same,IC50,[2],0.06 µM
same,Activity,Bel-7402 [3],97 µM
same,IC50,A549,5.32 µM
same,Activity,L02,18 µM
same,IC50,[4],6.38 µM
CN1c2ccccc2C(=O)N2CCc3c(n(CCOc4no[n+]([O-])c4S(=O)(=O)c4ccccc4)c4ccccc34)C21 (centres undefined),Activity,BGC-823,78.8 µM
same,IC50,[1],0.55 µM
same,IC50,[2],0.02 µM
same,Activity,Bel-7402 [3],77.5 µM
same,IC50,A549,0.23 µM
same,Activity,L02,18.5 µM
same,IC50,[4],0.02 µM
CN1c2ccccc2C(=O)N2CCc3c(n(CCOC(=O)CCC(=O)OCCOc4no[n+]([O-])c4S(=O)(=O)c4ccccc4)c4ccccc34)C21 (centres undefined),Activity,BGC-823,93.5 µM
same,IC50,[1],1.54 µM
same,IC50,[2],0.02 µM
same,Activity,Bel-7402 [3],88.7 µM
same,IC50,A549,3.04 µM
same,Activity,L02,6.59 µM
same,IC50,[4],17.1 µM
CN1c2ccccc2C(=O)N2CCc3c([nH]c4ccccc34)C21 (centres undefined),IC50,[1],1.23 µM
same,IC50,[2],1.16 µM
same,IC50,A549,0.98 µM
same,IC50,[4],0.34 µM
CN1c2ccccc2C(=O)N2CCc3c(n(CCCCCCO[N+](=O)[O-])c4ccccc34)C21 (centres undefined),Activity,BGC-823,100 µM
same,IC50,[1],28.8 µM
same,IC50,[2],> 100 µM
same,Activity,Bel-7402 [3],104 µM
same,IC50,A549,> 100 µM
same,Activity,L02,16.4 µM
same,IC50,[4],> 100 µM
CN1c2ccccc2C(=O)N2CCc3c(n(CCCCCCOc4no[n+]([O-])c4S(=O)(=O)c4ccccc4)c4ccccc34)C21 (centres undefined),Activity,Bel-7402 [5],26.57%
same,Activity,Bel-7402 [6],24.37%
same,Activity,Bel-7402 [7],Active
same,Activity,Bel-7402 [8],Dose-dependent effect
same,Activity,Bel-7402 [9],Active
same,Activity,Bel-7402 [10],Active
same,Activity,[11],39.3%
same,Activity,Bel-7402 [12],13.5%
same,Activity,BGC-823,87.3 µM
same,Activity,Bel-7402 [13],4.74%
same,IC50,[1],2.1 µM
same,IC50,[2],0.07 µM
same,Activity,Bel-7402 [14],28.2%
same,Activity,Bel-7402 [15],15.92%
same,Activity,[16],51.5%
same,Activity,[17],Active
same,Activity,[18],10%
same,Activity,Bel-7402 [19],6.69%
same,Activity,[20],44.9%
same,Activity,[21],42.6%
same,Activity,Bel-7402 [22],15.4%
same,Activity,Bel-7402 [23],20.98%
same,Activity,[24],42.6%
same,Activity,Bel-7402 [3],82.2 µM
same,IC50,A549,2.31 µM
same,Activity,Bel-7402 [25],40.74%
same,Activity,[26],5.9%
same,Activity,Bel-7402 [27],44.37%
same,Activity,Bel-7402 [28],Active
same,Activity,[29],15.7%
same,Activity,Bel-7402 [30],58.88%
same,Activity,L02,26 µM
same,Activity,[31],47.3%
same,Activity,[32],Active
same,Activity,Bel-7402 [33],77.63%
same,IC50,[4],> 100 µM
same,Activity,Bel-7402 [34],Dose-dependent effect
same,Activity,Bel-7402 [35],2.73%
same,Activity,Bel-7402 [36],3.71%
same,Activity,Bel-7402 [37],Active
CN1c2ccccc2C(=O)N2CCc3c(n(CCCOc4no[n+]([O-])c4S(=O)(=O)c4ccccc4)c4ccccc34)C21 (centres undefined),Activity,BGC-823,83.6 µM
same,IC50,[1],6.21 µM
same,IC50,[2],0.08 µM
same,Activity,Bel-7402 [3],83.1 µM
same,IC50,A549,5.85 µM
same,Activity,L02,16.4 µM
same,IC50,[4],2.35 µM
O=C(O)CCC(=O)OCCOc1no[n+]([O-])c1S(=O)(=O)c1ccccc1,IC50,[1],21.4 µM
same,IC50,[2],18 µM
same,IC50,A549,27.9 µM
same,IC50,[4],38.7 µM
CN1c2ccccc2C(=O)N2CCc3c(n(CCCO[N+](=O)[O-])c4ccccc34)C21 (centres undefined),Activity,BGC-823,83.8 µM
same,IC50,[1],12.8 µM
same,IC50,[2],> 100 µM
same,Activity,Bel-7402 [3],78.5 µM
same,IC50,A549,> 100 µM
same,Activity,L02,19.4 µM
same,IC50,[4],> 100 µM
COC(=O)CCC(=O)OCCOc1no[n+]([O-])c1S(=O)(=O)c1ccccc1,IC50,[1],27.9 µM
same,IC50,[2],21.4 µM
same,IC50,A549,24.7 µM
same,IC50,[4],43.3 µM
